Measurements: ChEMBL document CHEMBL1124215, “Improved delivery through biological membranes. 26. Design, synthesis, and pharmacological activity of a novel chemical delivery system for beta-adrenergic blocking agents” (1988)
Activity calls are given as the source filed them. The rule behind the calls is not given here.

What was measured:
[1] = system: Oryctolagus cuniculus; experiment: Percentage change of IOP in rabbits after 6 hr administration (1%) of compound; format: functional
Summary of the method: (§1)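 Rabbits received 1% or 2.5% drug solution in pH 7.4 buffer or saline in both eyes, at least four per group. A control group of at least three rabbits received carrier only. IOP was read by pneumatonometer in unrestrained, unanesthetized animals after one drop of 0.5% propacaine diluted 1:2 with saline. Readings were taken at 30 and 60 min and at 2–8 h. Values are mean ± SE, with significance by Student's t test.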

[2] = system: Oryctolagus cuniculus; experiment: Percentage change of IOP in rabbits after 8 hr administration (1%) of compound; format: functional; summary of the method: as §1
[3] = system: Oryctolagus cuniculus; experiment: Percentage change of IOP in rabbits after 2 hr administration (1%) of compound; format: functional
Summary of the method: (§2)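 IOP was read by pneumatonometer in unrestrained, unanesthetized rabbits after local propacaine drops. Drug was given as a 1% or 2.5% solution in pH 7.4 buffer or saline to both eyes, at least four rabbits per group; controls (at least three) received carrier only. Readings were taken at 30 and 60 min and at 2, 3, 4, 6 and 8 h. Values are mean ± SE; Student's t test.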

[4] = system: Oryctolagus cuniculus; experiment: Percentage change of IOP in rabbits after 30 min administration (1%) of compound; format: functional; summary of the method: as §1
[5] = system: Oryctolagus cuniculus; experiment: Percentage change of IOP in rabbits after 3h administration (1%) of compound; format: functional; summary of the method: as §1
[6] = system: Oryctolagus cuniculus; experiment: Percentage change of IOP in rabbits after 4 hr administration (1%) of compound; format: functional; summary of the method: as §1
[7] = system: Oryctolagus cuniculus; experiment: Percentage change of IOP in rabbits after 5 hr administration (1%) of compound; format: functional; summary of the method: as §1
[8] = system: Oryctolagus cuniculus; experiment: Percentage change of IOP in rabbits after 0 min administration (1%) of compound; format: functional; summary of the method: as §2
[9] = system: Oryctolagus cuniculus; experiment: Percentage change of IOP in rabbits after 1 hr administration (1%) of compound; format: functional; summary of the method: as §2
[10] = system: Oryctolagus cuniculus; experiment: Effect on IOP of rabbits 0 min after administration (1%); format: functional; summary of the method: as §2
[11] = system: Oryctolagus cuniculus; experiment: Effect on IOP of rabbits 1 hr after administration (1%); format: functional; summary of the method: as §2
[12] = system: Oryctolagus cuniculus; experiment: Effect on IOP of rabbits 2 hr after administration (1%); format: functional; summary of the method: as §2
[13] = system: Oryctolagus cuniculus; experiment: Effect on IOP of rabbits 30 mins after administration (1%); format: functional; summary of the method: as §2
[14] = system: Oryctolagus cuniculus; experiment: Effect on IOP of rabbits 3h after administration (1%); format: functional; summary of the method: as §2
[15] = system: Oryctolagus cuniculus; experiment: Effect on IOP of rabbits 4 hr after administration (1%); format: functional; summary of the method: as §2
[16] = system: Oryctolagus cuniculus; experiment: Effect on IOP of rabbits 5 hr after administration (1%); format: functional
[17] = system: Oryctolagus cuniculus; experiment: Effect on IOP of rabbits 6 hr after administration (1%); format: functional; summary of the method: as §2
[18] = system: Oryctolagus cuniculus; experiment: Concentration of propranolone oxime in cornea of rabbit after 120 min administration of compound; N/A= no oxime can be present after administration of propranolone hydrochloride; format: functional, organism-based
Summary of the method: (§3)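 Adult male New Zealand albino rabbits (2.5–3.5 kg), at least four per time point. 100 µL of a 1% solution in saline was instilled topically into both eyes. Animals were killed at 30, 60 or 120 min. Cornea and iris-ciliary body were homogenized in methanol to 10% homogenates and deproteinized by centrifugation. Aqueous humor was analysed undiluted. HPLC was calibrated against spiked control-rabbit tissue. Values are mean ± SE, µg/g.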

[19] = system: Oryctolagus cuniculus; experiment: Concentration of propranolone oxime in cornea of rabbit after 30 min administration of compound; N/A= no oxime can be present after administration of propranolone hydrochloride; format: functional, organism-based; summary of the method: as §3
[20] = system: Oryctolagus cuniculus; experiment: Concentration of propranolone oxime in cornea of rabbit after 60 min administration of compound; N/A= no oxime can be present after administration of propranolone hydrochloride; format: functional, organism-based; summary of the method: as §3
[21] = system: Oryctolagus cuniculus; experiment: Concentration of propranolone oxime in iris-ciliary body of rabbit after 120 min administration of compound; N/A= no oxime can be present after administration of propranolone hydrochloride; format: functional, organism-based; summary of the method: as §3
[22] = system: Oryctolagus cuniculus; experiment: Concentration of propranolone oxime in iris-ciliary body of rabbit after 30 min administration of compound; N/A= no oxime can be present after administration of propranolone hydrochloride; format: functional, organism-based; summary of the method: as §3
[23] = system: Oryctolagus cuniculus; experiment: Concentration of propranolone oxime in iris-ciliary body of rabbit after 60 min administration of compound; N/A= no oxime can be present after administration of propranolone hydrochloride; format: functional, organism-based; summary of the method: as §3
[24] = system: Oryctolagus cuniculus; experiment: Concentration in aqueous humor of rabbit after 30 min administration of compound; format: functional, organism-based; details: Aqueous humor of eyeball; summary of the method: as §3
[25] = system: Oryctolagus cuniculus; experiment: Concentration in aqueous humor of rabbit after 60 min administration of compound; format: functional, organism-based; details: Aqueous humor of eyeball; summary of the method: as §3
[26] = system: Oryctolagus cuniculus; experiment: Percentage change of IOP in rabbits after 60 min administration (1%) of compound; format: functional; summary of the method: as §1
[27] = system: Oryctolagus cuniculus; experiment: Percentage change of IOP in rabbits after 60 min administration (2.5%) of compound; format: functional; summary of the method: as §1
[28] = system: Oryctolagus cuniculus; experiment: Percentage change of IOP in rabbits after 6 hr administration (2.5%) of compound; format: functional; summary of the method: as §1
[29] = system: Oryctolagus cuniculus; experiment: Percentage change of IOP in rabbits after 8 hr administration (2.5%) of compound; format: functional; summary of the method: as §1
[30] = system: Oryctolagus cuniculus; experiment: Percentage change of IOP in rabbits after 2 hr administration (2.5%) of compound; format: functional; summary of the method: as §2
[31] = system: Oryctolagus cuniculus; experiment: Percentage change of IOP in rabbits after 30 min administration (2.5%) of compound; format: functional; summary of the method: as §1
[32] = system: Oryctolagus cuniculus; experiment: Percentage change of IOP in rabbits after 3h administration (2.5%) of compound; format: functional; summary of the method: as §1
[33] = system: Oryctolagus cuniculus; experiment: Percentage change of IOP in rabbits after 0 min administration (2.5%) of compound; format: functional; summary of the method: as §2
[34] = system: Oryctolagus cuniculus; experiment: Concentration in cornea of rabbit after 30 min administration of compound; format: functional, organism-based; summary of the method: as §3
[35] = system: Oryctolagus cuniculus; experiment: Concentration in cornea of rabbit after 60 min administration of compound; format: functional, organism-based; summary of the method: as §3
[36] = system: Oryctolagus cuniculus; experiment: Concentration in iris-ciliary body of rabbit after 30 min administration of compound; format: functional, organism-based; summary of the method: as §3
[37] = system: Oryctolagus cuniculus; experiment: Concentration of propranolone oxime in aqueous humor of rabbit after 120 min administration of compound; N/A= no oxime can be present after administration of propranolone hydrochloride; format: functional, organism-based; details: Aqueous humor of eyeball; summary of the method: as §3
[38] = system: Oryctolagus cuniculus; experiment: Concentration of propranolone oxime in aqueous humor of rabbit after 30 min administration of compound; N/A= no oxime can be present after administration of propranolone hydrochloride; format: functional, organism-based; details: Aqueous humor of eyeball; summary of the method: as §3
[39] = system: Oryctolagus cuniculus; experiment: Effect on IOP of rabbits 0 min after administration (2.5%); format: functional; summary of the method: as §2
[40] = system: Oryctolagus cuniculus; experiment: Effect on IOP of rabbits 2 hr after administration (2.5%); format: functional; summary of the method: as §2
[41] = system: Oryctolagus cuniculus; experiment: Effect on IOP of rabbits 30 mins after administration (2.5%); format: functional; summary of the method: as §2
[42] = system: Oryctolagus cuniculus; experiment: Effect on IOP of rabbits 3h after administration (2.5%); format: functional; summary of the method: as §2
[43] = system: Oryctolagus cuniculus; experiment: Effect on IOP of rabbits 4 hr after administration (2.5%); format: functional; summary of the method: as §2
[44] = system: Oryctolagus cuniculus; experiment: Effect on IOP of rabbits 60 mins after administration (2.5%); format: functional; summary of the method: as §2
[45] = system: Oryctolagus cuniculus; experiment: Effect on IOP of rabbits 6 hr min after administration (1%); format: functional; summary of the method: as §2
[46] = system: Oryctolagus cuniculus; experiment: Effect on IOP of rabbits 6 hr min after administration (2.5%); format: functional; summary of the method: as §2
[47] = system: Oryctolagus cuniculus; experiment: Effect on IOP of rabbits 8 hr min after administration (1%); format: functional; summary of the method: as §2
[48] = system: Oryctolagus cuniculus; experiment: Effect on IOP of rabbits 8 hr min after administration (2.5%); format: functional; summary of the method: as §2
[49] = system: Oryctolagus cuniculus; experiment: Concentration of propranolone oxime in aqueous humor of rabbit after 60 min administration of compound; N/A= no oxime can be present after administration of propranolone hydrochloride; format: functional, organism-based; details: Aqueous humor of eyeball; summary of the method: as §3
[50] = system: Oryctolagus cuniculus; experiment: Percentage change of IOP in rabbits after 4 hr administration (2.5%) of compound; format: functional; summary of the method: as §1
[51] = system: Oryctolagus cuniculus; experiment: Effect on IOP of rabbits 60 min after administration (1%); format: functional; summary of the method: as §2

With `CC(C)(C)NC[C@H](O)COc1nsnc1N1CCOCC1` (stereo in doubt; 1b) [TIMOLOL] the Change [1] was 12.4%, the Change [2] was greater than 9.8% and the Change [3] was 6.78%. For the same compound, the Change [4] was greater than -10.93%, the Change [5] was 14.3% and the Change [6] was 14.8%. It also gave a Change [7] of 16.9%, a Change [8] of 0% and a Change [9] of 6.65%. It also gave an IOP [10] of 29.19 mmHg, an IOP [11] of 27.25 mmHg and an IOP [12] of 27.21 mmHg. The IOP [13] was 26 mmHg, the IOP [14] was 25 mmHg and the IOP [15] was 24.88 mmHg. The IOP [16] was 24.25 mmHg and the IOP [17] was 25.58 mmHg.
In the case of `CC(C)NCC(O)COc1cccc2ccccc12` (stereo not drawn) [PROPRANOLOL], the Concentration [18] is reported as “inactive”, the Concentration [19] is reported as “inactive” and the Concentration [20] is reported as “inactive”. The Concentration [21] was “inactive”, the Concentration [22] was “inactive” and the Concentration [23] was “inactive”. For the same compound, the Concentration [24] was 1.3 µg/g, the Concentration [25] was 0.3 µg/g and the Change [26] was greater than -10.39%. For the same compound, the Change [27] was greater than 9.84%, the Change [1] was -5.84% and the Change [28] was 0%. It also gave a Change [2] of -1.95%, a Change [29] of -0.79% and a Change [3] of -5.52%. The Change [30] was 1.18%, the Change [4] was greater than -9.1% and the Change [31] was greater than 8.66%. It also gave a Change [5] of -11.04%, a Change [32] of 1.18% and a Change [6] of -8.44%. It also gave a Change [8] of 0%, a Change [33] of 0% and a Concentration [34] of 47.1 µg/g. For the same compound, the Concentration [35] was 14.5 µg/g, the Concentration [36] was 8.1 µg/g and the Concentration [37] was “inactive”. For the same compound, the Concentration [38] was “inactive”, the IOP [39] was 25.4 mmHg and the IOP [10] was 30.8 mmHg. The IOP [12] was 29.1 mmHg, the IOP [40] was 25.7 mmHg and the IOP [13] was 29 mmHg. The IOP [41] was 27.6 mmHg, the IOP [14] was 27.4 mmHg and the IOP [42] was 25.7 mmHg. The IOP [15] was 28.2 mmHg, the IOP [43] was 25.6 mmHg and the IOP [44] was 27.9 mmHg. The IOP [45] was 29 mmHg, the IOP [46] was 25.4 mmHg and the IOP [47] was 30.2 mmHg. The IOP [48] was 25.2 mmHg, the Concentration [49] was “inactive” and the Change [50] was 0.79%. For the same compound, the IOP [51] was 27.6 mmHg.
